Source: PubChem BioAssay (Broad Institute)
PGC1a acetyl inh: PGC1a acetylation modulation, inhibitor mode | hit rate 0.17% among 350,000 | U2OS PGC1a acetylation, AlphaScreen anti-acetyl-lysine; with virally co-expressed GCN5 acetyltransferase | inhibition, % at 15.6 µM;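 active = every replicate shows inhibition of at least 40%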;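 note: 0% = neutral control wells and 100% = positive control wells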
FN deposit inh: fibronectin deposition inhibition | AH1F fibroblasts, Alexa488-fibronectin deposition fluorescence, overnight | inhibition, % at 12.6 µM | hit rate 0.086% among 350,000;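 active = mean inhibition across replicates of 30% or more, regardless of how many single replicates reach that level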;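 note: positive control wells lacked labelled fibronectin entirely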
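Assay system: AH1F fibroblasts / Quantity: 10000 cells per well / Medium: DMEM plus 2% serum, read in PBS / Reagent: labelled fibronectin 24 nM / Dosing: single dose, pinned / Times: 1 h cell attachment, overnight exposure to compound and label / Signal: fluorescence, ex 485 nm, em 525 nm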
SIRT5 inh: sirtuin-5 (human) deacylase inhibition | Q9NXA8 | Purified SirT5, succinyl-peptide AMC, trypsin-coupled fluorescence | inhibition, % at 15 µM | hit rate 1.1% among 330,000 | AID 652115; in the data active = inhibition above about 15%
FGF22 binding: FGF22 (human) thermal shift binding; hit rate 1.5% among 340,000; activity (Tm shift, normalised), % at 9.99 µM; AID 651658; Q9HCT0; recombinant FGF22 thermal shift, SYPRO orange fluorescence; percent of sucrose octasulfate shift, DMSO zero;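 active = mean Tm shift, scaled 0 neutral to 100 positive control, at about 1.3% or above, every replicate too, limit read from the data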
Target sequence (Q9HCT0 whole entry, looked up): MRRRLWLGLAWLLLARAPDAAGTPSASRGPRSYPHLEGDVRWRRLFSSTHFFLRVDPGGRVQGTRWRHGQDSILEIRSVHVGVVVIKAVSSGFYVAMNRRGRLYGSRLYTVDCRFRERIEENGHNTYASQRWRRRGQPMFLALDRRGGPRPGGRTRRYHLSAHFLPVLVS
ERAP1 HTS inh: inhibitors of human ERAP1 aminopeptidase. Q9NZ08. AID 652197. inhibition, % at 10.7 µM. recombinant ERAP1, Leu-AMC fluorescence, 60 min. hit rate 0.15% among 340,000;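 active = mean replicate inhibition of at least 30%, or all replicates individually reaching that 30% level; inactive = mean below 30% and not every replicate reaching it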;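 note: 0% = neutral control wells and 100% = L-leucinethiol positive control wells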
* = called active by the depositor; · = no result shown; ! = not confirmed by another sample. In the library only some 2.2% were active in any assay of this set; here they are far more common.

SMILES	PGC1a acetyl inh	FN deposit inh	SIRT5 inh	FGF22 binding	ERAP1 HTS inh
CCCC[C@@H](O)C1=C(COC)C[C@H]2C(=O)N(Cc3ccccc3)C(=O)[C@H]2[C@H]1CO	·	·	1.6	-0.2	-13.2
CCCCCC(O)CCCC(=O)O (stereo not given)	-12.3	2.3	0.1	-0.1	-3.4
O=C(C(=O)N1CCOCC1)c1c[nH]c2ccccc12	14.2	-4.1	1.5	43.2*	1.4
O=C(/C=C/c1ccccc1Cl)Nc1ccc(Cl)cn1	·	-6.5	-3.1	42.9*	-0.6
Cc1ccc(Cc2cnc(N3C(=N)SC(C)C3=O)s2)cc1 (stereo not given)	·	3.9	0.4	43.2*	-4.1
COc1cc(N2C(=O)C=CC2=O)ccc1N1C(=O)C=CC1=O	-14.7	·	·	-0.1	47.8*
O=C(C[C@H]1CC[C@H](NS(=O)(=O)c2ccc(F)cc2)[C@@H](CO)O1)NC1CCCCC1	0.6	-8.8	0.6	0.1	0.6
O=C(C[C@@H]1C=C[C@H](NC(=O)c2ccccc2)[C@@H](CO)O1)NCc1ccc(Oc2ccccc2)cc1	-15.7	-12.1	9.2	-0.3	3.0
Cc1ccc(N/C=C2\CCCCC2=O)nc1	2.2	2.5	0.0	43.2*	-1.1
CCOC(=O)C(NC(=O)c1cccc(Cl)c1)(OCc1ccccc1)C(F)(F)F (stereo not given)	3.4	0.7	-3.0	33.0*	0.8
C[C@H](CO)N1C[C@H](C)[C@@H](CN(C)C(=O)c2cccnc2)Oc2ncc(-c3ccccc3)cc2C1=O	-5.0	-8.3	-1.7	0.0	-1.0
CN(C[C@@H]1N[C@@H](CO)[C@@H]1c1ccc(C2=CCCCC2)cc1)S(C)(=O)=O	-2.7	22.8	·	·	·
C[C@H](CO)N1C[C@H](C)[C@H](CN(C)Cc2ccc(Oc3ccccc3)cc2)Oc2ccc(NS(C)(=O)=O)cc2CC1=O	1.4	·	1.5	0.0	5.0
COc1cc(NC(=O)NCc2ccco2)ccc1-c1ccc(NC(=O)NCc2ccco2)cc1OC	47.8*	-0.4	-6.7	0.4	-7.5
C[C@@H]1CCCCO[C@@H](CN(C)S(=O)(=O)c2ccc(Cl)cc2)[C@H](C)CN([C@@H](C)CO)C(=O)c2cc(NS(=O)(=O)c3ccc(Cl)cc3)ccc2O1	-11.4	2.3	·	-0.3	·
C[C@@H]1CN([C@@H](C)CO)C(=O)c2cccc(NC(=O)c3nc4ccccc4s3)c2O[C@@H]1CN(C)Cc1ccccc1	·	·	5.7	-0.5	1.8
CC(=O)NC1(C(F)(F)F)C(=O)Nc2c1c(=O)n(C)c(=O)n2C (stereo not given)	-11.9	2.3	·	·	·
CCCNC(=O)N(C)C[C@@H]1Oc2ncc(Br)cc2C(=O)N([C@H](C)CO)C[C@@H]1C	5.6	4.5	19.6*!	-0.2	-4.0
CC(C)NC(=O)N(C)C[C@H]1Oc2ccccc2C(=O)N(C)C[C@H]1C	·	-5.2	·	·	·
CSc1nc2ccccc2s1	-0.2	·	1.1	0.3	3.2
O=C(C[C@H]1CC[C@H]2[C@@H](COC[C@H](O)CN2C(=O)c2ccccc2F)O1)N1CCCCC1	-3.8	8.5	0.4	-0.1	1.3
CN(C)C(=O)c1cccc(-c2ccc3c(c2)[C@H]2[C@H](CCN2S(=O)(=O)c2ccccc2)[C@@H](CO)N3)c1	0.2	2.1	1.7	-0.5	-0.6
CC1CC(NC(=O)c2cc3c(=O)n4ccccc4nc3n2C)CC(C)(C)C1 (stereo not given)	-10.7	1.7	15.0*	-0.2	2.0
CO[C@@H](CN(C)Cc1ccc(-c2ccccn2)cc1)[C@H](C)CN(C(=O)Nc1ccc(F)cc1)[C@H](C)CO	-4.9	-5.7	0.5	8.2*	0.5
C[C@H]1CN([C@@H](C)CO)C(=O)c2cc(N(C)C)ccc2O[C@H]1CN(C)S(=O)(=O)c1ccccc1	-6.9	·	·	-0.5	-1.2
CCOC(=O)/C(C#N)=C1/C=C(C)c2ccccc2N1	6.8	·	·	42.9*	-12.3
C[C@@H]1CCCCO[C@H](CN(C)C(=O)Nc2ccc(C(F)(F)F)cc2)[C@H](C)CN([C@H](C)CO)C(=O)c2cc(NC(=O)Nc3ccc(F)cc3)ccc2O1	13.6	-11.8	9.4	0.4	1.5
